Published values gathered from unrelated publications.
Compare with care: the assays were run in different laboratories.
Target: Serine/threonine-protein kinase BRSK1 (BRSK1, Homo sapiens, UniProt Q8TDC3)
One construct used (Q8TDC3 1-778): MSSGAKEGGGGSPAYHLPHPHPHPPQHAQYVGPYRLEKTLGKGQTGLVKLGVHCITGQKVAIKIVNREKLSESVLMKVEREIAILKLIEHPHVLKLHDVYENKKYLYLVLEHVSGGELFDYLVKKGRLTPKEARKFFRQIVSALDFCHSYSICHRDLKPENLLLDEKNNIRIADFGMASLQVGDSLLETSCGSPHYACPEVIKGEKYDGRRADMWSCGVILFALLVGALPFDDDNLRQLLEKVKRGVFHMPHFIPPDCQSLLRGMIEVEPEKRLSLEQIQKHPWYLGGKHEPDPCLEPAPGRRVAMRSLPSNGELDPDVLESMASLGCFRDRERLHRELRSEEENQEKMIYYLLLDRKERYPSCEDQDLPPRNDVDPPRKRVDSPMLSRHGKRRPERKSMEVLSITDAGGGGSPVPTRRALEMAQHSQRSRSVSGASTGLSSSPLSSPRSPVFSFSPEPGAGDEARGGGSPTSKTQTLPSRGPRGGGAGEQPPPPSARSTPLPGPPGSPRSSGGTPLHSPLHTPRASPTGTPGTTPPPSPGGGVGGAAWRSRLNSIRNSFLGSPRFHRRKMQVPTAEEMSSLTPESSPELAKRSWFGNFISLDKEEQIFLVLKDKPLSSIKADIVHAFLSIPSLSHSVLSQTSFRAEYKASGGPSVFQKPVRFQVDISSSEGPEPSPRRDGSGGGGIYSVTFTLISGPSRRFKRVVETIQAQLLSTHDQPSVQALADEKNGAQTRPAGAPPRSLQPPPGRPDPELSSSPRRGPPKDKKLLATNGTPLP

SMILES	read-out	action	method	concentration	quantity	result
Cn1cncc1[C@@](O)(COc1ccc(C#N)cc1-c1ccc(OC(F)(F)F)cc1)c1ccc(C#N)cc1	cell-free assay		competition with immobilised ligand	1 µM	remaining binding	86%
Cc1nn(C)cc1-c1nc2c(N3CCN(Cc4ccc(Cl)cc4)CC3)c(Cl)cnc2[nH]1	binding		competition with immobilised ligand	1 µM	remaining binding	100%
O=c1[nH]c2ccccc2n1C1CCN(Cc2ccc(-c3[nH]c4cc5ncnc5cc4nc3-c3ccccc3)cc2)CC1	cell-free assay			0.5 µM	remaining signal	98.3%
Cn1cc(-c2cccc(N3CCc4c(sc5c4CC(C)(C)C5)C3=O)c2CO)cc(Nc2ccncn2)c1=O	enzyme activity	inhibitor		1 µM	inhibition	3%
COc1ncccc1-c1cnn2ccc(N3CCN(C(=O)OC(C)C)CC3)nc12	binding		competition with immobilised ligand	1 µM	remaining binding	93%
CC(C)(C)c1cc(C=C(C#N)C#N)cc(Br)c1O	enzyme activity	inhibitor		0.5 µM	remaining activity	94%
Nc1ncc(-c2nc(N3CCOCC3)nc(N3CCOCC3)n2)c(C(F)F)n1	binding		competition with immobilised ligand	10 µM	remaining binding	91%
Cn1cc(-c2cc(F)cc(N3CCn4c(cc5c4CCCC5)C3=O)c2CO)cc(Nc2ccc(N3CCN(C4COC4)CC3)cn2)c1=O	enzyme activity	inhibitor		0.1 µM	inhibition	12%
N#CC1(c2ccccn2)CCN(Cc2cc(C(=O)O)c(=O)n3ccccc23)CC1	cell-free assay		competition with immobilised ligand	1 µM	remaining binding	100%
